Results published in ChEMBL document CHEMBL1765024, “Fluorescent cyclin-dependent kinase inhibitors block the proliferation of human breast cancer cells” (Bioorg Med Chem, 2011).
Calls of active or inactive are those of the source. No cut-off for these calls is given here.

Columns and labels:
[1] = target: T1, Cyclin-dependent kinase 5/CDK5 activator 1 (Homo sapiens) (UniProt Q00535+Q15078); conditions: at 0.1 µM
MCF7 [2] = experiment: Drug uptake in human MCF7 cell cytoplasm at 10 uM after 3 to 24 hrs using propidium iodide staining by two-photon confocal microscopy; type: ADME, cell-based; conditions: mcf7, 10 µM
MCF7 [3] = experiment: Induction of apoptosis in human MCF7 cells assessed as viable cells at 10 uM after 24 hrs using annexinV-propidium iodide staining by flow cytometry (reference value: 70.32%); type: functional; conditions: MCF7, 24 h, read-out: Activity
MDA-MB-231 [4] = experiment: Induction of apoptosis in human MDA-MB-231 cells assessed as decrease in Bcl2 protein level at 10 uM after 48 hrs by Western blotting; type: functional, cell-based
Method in brief: (§1)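 MDA-MB-231 cells were treated with vehicle or 10 µM compound for 48 h (and 72 h). Lysates were cleared and protein measured by BCA. Equal protein was run on 10% SDS–PAGE and transferred to PVDF, blocked in 5% milk overnight, and probed 2 h with anti-Bcl-2, Bax or PARP. HRP secondary was applied for 1 h, with ECL detection.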

MDA-MB-231 [5] = experiment: Induction of apoptosis in human MDA-MB-231 cells assessed as increase in Bax protein level at 10 uM after 48 hrs by Western blotting; type: functional, cell-based
Method in brief: as §1

MDA-MB-231 [6] = experiment: Induction of apoptosis in human MDA-MB-231 cells assessed as decrease in caspase 3 protein level at 10 uM after 48 hrs by Western blotting; type: functional, cell-based
MCF7 [7] = experiment: Cell cycle arrest in human MCF7 cells assessed as accumulation at sub G1 phase at 5 to 10 uM after 24 hrs using propidium iodide staining by flow cytometry; type: functional, cell-based
Method in brief: (§2)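 Asynchronous cells were treated with 5 or 10 µM compound or DMSO for 24 h (also 16 and 40 h). They were trypsinized, washed in PBS and fixed/permeabilized in 70% ethanol. Staining was with RNase and propidium iodide for 30 min in the dark at room temperature, followed by flow cytometry. Phase percentages are given minus DMSO control; mean of triplicates.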

MCF7 [8] = experiment: Induction of apoptosis in human MCF7 cells assessed as early apoptotic cells at 10 uM after 24 hrs using annexinV-propidium iodide staining by flow cytometry (reference value: 4.24%); type: functional
MDA-MB-231 [9] = experiment: Induction of apoptosis in human MDA-MB-231 cells assessed as induction of PARP cleavage at 10 uM after 48 hrs by Western blotting; type: functional, cell-based
Method in brief: as §1

MCF7 [10] = experiment: Ratio of IC50 for human CL 10.3 cells expressing p-glycoprotein to IC50 for human MCF7 cells; type: functional
Method in brief: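 MCF-7 and its P-glycoprotein-overexpressing MDR subline CL 10.3 were grown in DMEM with 10% heat-inactivated FBS. Compounds in DMSO were serially diluted in medium and given to cells for 72 h. Read-out was WST-1 reduction (450 nm, 630 nm reference). IC50 interpolated from log concentration versus fraction surviving; mean (SEM) of triplicates. Ratio is CL 10.3 IC50 over MCF-7 IC50.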

MDA-MB-231 [11] = experiment: Cell cycle arrest in human MDA-MB-231 cells assessed as accumulation at G2/M phase at 5 to 10 uM after 16 to 40 hrs using propidium iodide staining by flow cytometry; type: functional, cell-based
Method in brief: as §2

MDA-MB-231 [12] = experiment: Drug uptake in human MDA-MB-231 cell cytoplasm at 10 uM after 3 to 24 hrs using propidium iodide staining by two-photon confocal microscopy; type: ADME, cell-based; conditions: mda-mb-231, 10 µM
[13] = target: T1, Cyclin-dependent kinase 5/CDK5 activator 1 (Homo sapiens); conditions: at 0.1 µM; remark: listed apart in the source

T1 sequence (Q00535 whole entry): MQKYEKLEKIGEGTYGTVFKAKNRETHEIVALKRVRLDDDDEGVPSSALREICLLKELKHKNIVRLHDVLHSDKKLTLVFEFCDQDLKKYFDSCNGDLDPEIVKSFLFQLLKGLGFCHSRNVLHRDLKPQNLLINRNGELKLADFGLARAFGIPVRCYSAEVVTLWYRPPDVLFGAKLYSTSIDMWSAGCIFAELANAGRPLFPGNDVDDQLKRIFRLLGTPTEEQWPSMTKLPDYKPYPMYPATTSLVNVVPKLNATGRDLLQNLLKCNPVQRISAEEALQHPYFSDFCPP
T1 sequence (Q15078 99-307 partner limits assumed): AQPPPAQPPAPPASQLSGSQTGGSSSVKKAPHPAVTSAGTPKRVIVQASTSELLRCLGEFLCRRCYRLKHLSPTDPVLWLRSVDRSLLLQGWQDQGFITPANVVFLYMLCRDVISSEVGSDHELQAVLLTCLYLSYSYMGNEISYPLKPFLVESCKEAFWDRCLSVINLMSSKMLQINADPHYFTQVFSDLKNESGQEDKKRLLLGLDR

- inhibition [1]: 66%
- Activity (MCF7 [2]): Active
- Activity (MDA-MB-231 [12]): Active
- inhibition [13]: 75%
Compound: CC(C)[C@H](CO)Nc1nc(Nc2ccc(C(=O)NCCNS(=O)(=O)c3cccc4c(N(C)C)cccc34)c(Cl)c2)c2ncn(C(C)C)c2n1
- viability at 10 µM (MCF7 [3]): 48.9%
- Activity (MDA-MB-231 [4]): Active
- Activity (MDA-MB-231 [5]): Active
- Activity (MDA-MB-231 [6]): Active
- Activity (MCF7 [7]): Active
- Activity (MCF7 [8]): 10.53%
- Activity (MDA-MB-231 [9]): Active
- Ratio IC50 (MCF7 [10]): 9.8
- Activity (MDA-MB-231 [11]): Active
